We go through seven compounds from ChEMBL document CHEMBL3351404, “Structure-Activity Studies Reveal the Oxazinone Ring Is a Determinant of Cytochrome P450 2B6 Activity Toward Efavirenz” (ACS Med Chem Lett, 2014).

SMILES strings stand for the structures.

Data set [1] deals with Liver microsome. Put plainly: Drug metabolism in pooled human liver microsomes assessed as mono-oxygenated metabolite formation at 10 uM incubated for 60 mins in presence of NADPH by uHPLC-MS/MS method. Format: ADME. As to conditions: 1 h; call rule not given here. An outline of the steps: (§1)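 Metabolite identification in human liver microsome incubations with 10 μM substrate. Products were assigned by m/z (monooxygenated, dihydroxylated, N-dealkylated), uHPLC retention time and MS/MS fragment ions. Parallel incubations in isotopic water located the inserted oxygen from +2 shifts in fragment masses.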
(Liver microsomes are vesicles of endoplasmic reticulum, rich in cytochrome P450 enzymes.)

The test system of data set [2] is Liver microsome. Put plainly: Drug metabolism in pooled human liver microsomes assessed as compound formation at 10 uM incubated for 60 mins in presence of NADPH by uHPLC-MS/MS method. Format: ADME. As to conditions: 1 h. The method, boiled down:
as §1

Data set [3] in a line: Retention time of the compound by uHPLC-MS/MS method. Format: physicochemical. The method, boiled down:
as §1

The target of data set [4] is T1, Cytochrome P450 1A2 (Homo sapiens, UniProt P05177).
T1 sequence (P05177 whole entry): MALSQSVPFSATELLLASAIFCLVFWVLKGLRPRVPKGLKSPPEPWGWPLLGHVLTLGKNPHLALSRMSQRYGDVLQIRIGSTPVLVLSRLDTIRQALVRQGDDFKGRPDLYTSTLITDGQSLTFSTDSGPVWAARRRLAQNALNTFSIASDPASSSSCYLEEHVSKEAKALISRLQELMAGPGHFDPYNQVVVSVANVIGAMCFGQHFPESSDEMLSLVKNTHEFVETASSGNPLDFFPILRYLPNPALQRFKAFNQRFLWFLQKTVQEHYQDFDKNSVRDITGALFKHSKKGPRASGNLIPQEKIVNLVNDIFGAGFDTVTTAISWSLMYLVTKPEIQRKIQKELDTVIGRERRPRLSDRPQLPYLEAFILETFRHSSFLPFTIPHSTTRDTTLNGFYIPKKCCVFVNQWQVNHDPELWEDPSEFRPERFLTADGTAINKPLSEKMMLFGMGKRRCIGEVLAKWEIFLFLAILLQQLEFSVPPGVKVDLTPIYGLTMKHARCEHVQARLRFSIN
The data set is described as follows: Drug metabolism assessed as CYP1A2 (unknown origin)-mediated compound formation at 10 uM incubated for 60 mins in presence of NADPH by uHPLC-MS/MS method. As to conditions: 1 h. The data set is classed as ADME. The method, boiled down:
(§2)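 Individual cDNA-expressed human P450s (CYP2B6 in insect microsomes) were incubated separately with each analogue at 10 μM. The enzyme panel covers the major drug-metabolizing P450s. Products were monitored as the metabolites first found in human liver microsome incubations, identified by m/z and retention time.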

Data set [5] concerns the target T2, Cytochrome P450 2C19 (Homo sapiens, UniProt P33261). Put plainly: Drug metabolism assessed as CYP2C19 (unknown origin)-mediated compound formation at 10 uM incubated for 60 mins in presence of NADPH by uHPLC-MS/MS method. The data set is classed as ADME. As to conditions: 1 h. The method, boiled down: as §2
Data set [6] deals with T3, Cytochrome P450 2D6 (Homo sapiens, UniProt P10635). Put plainly: Drug metabolism assessed as CYP2D6 (unknown origin)-mediated compound formation at 10 uM incubated for 60 mins in presence of NADPH by uHPLC-MS/MS method. Format: ADME. As to conditions: 1 h. An outline of the steps:
as §2

For data set [7], the target named is T1, Cytochrome P450 1A2. The data set is described as follows: Drug metabolism assessed as CYP1A2 (unknown origin)-mediated metabolite formation at 10 uM incubated for 60 mins in presence of NADPH by uHPLC-MS/MS method. Format: ADME. Conditions: 1 h. An outline of the steps:
as §2

Data set [8] has as its target T2, Cytochrome P450 2C19. The data set is described as follows: Drug metabolism assessed as CYP2C19 (unknown origin)-mediated metabolite formation at 10 uM incubated for 60 mins in presence of NADPH by uHPLC-MS/MS method. The data set is classed as ADME. As to conditions: 1 h. The method, boiled down:
as §2

In data set [9] the target is T4, Cytochrome P450 2B6 (Homo sapiens, UniProt P20813).
T4 sequence (P20813 whole entry): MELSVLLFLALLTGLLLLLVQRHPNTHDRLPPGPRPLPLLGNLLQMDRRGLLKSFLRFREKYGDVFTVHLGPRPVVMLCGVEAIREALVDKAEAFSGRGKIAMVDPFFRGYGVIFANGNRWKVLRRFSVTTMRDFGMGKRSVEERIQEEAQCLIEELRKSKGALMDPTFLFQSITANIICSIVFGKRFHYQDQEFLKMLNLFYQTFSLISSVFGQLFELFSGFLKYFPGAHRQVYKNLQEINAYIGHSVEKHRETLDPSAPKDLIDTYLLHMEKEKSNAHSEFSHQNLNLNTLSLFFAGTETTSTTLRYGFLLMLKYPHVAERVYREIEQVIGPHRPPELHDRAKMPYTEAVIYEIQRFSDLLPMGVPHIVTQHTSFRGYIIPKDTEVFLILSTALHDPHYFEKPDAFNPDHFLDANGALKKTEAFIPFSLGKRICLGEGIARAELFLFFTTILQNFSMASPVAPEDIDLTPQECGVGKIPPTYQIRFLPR
Put plainly: Inhibition of CYP2B6 (unknown origin) assessed as reduction in hydroxybupropion formation at 10 uM incubated for 10 mins by uHPLC-MS/MS method. The data set is classed as ADME. Conditions: 10 min, 10 µM. The method, boiled down: (§3)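 CYP2B6 insect microsomes were coincubated with the probe substrate bupropion plus test compound at 10 μM. Hydroxybupropion formation was measured and compared with a vehicle control.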

The target in data set [10] is T4, Cytochrome P450 2B6. Put plainly: Drug metabolism assessed as CYP2B6 (unknown origin)-mediated metabolite formation at 10 uM incubated for 60 mins in presence of NADPH by uHPLC-MS/MS method. The data set is classed as ADME. Conditions: 1 h. An outline of the steps:
as §2

The target of data set [11] is T5, CYP2B6 (Homo sapiens, UniProt P20813).
T5 sequence (P20813 whole entry): T4 sequence (P20813 whole entry)
The data set is described as follows: Activity of CYP2B6 (unknown origin) pre-incubated for 5 mins in presence of NADPH by uHPLC-MS/MS based substrate depletion kinetics assay. Conditions: CYP2B6 enzyme (unknown origin). The data set is classed as ADME. The method, boiled down:
(§4)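 cDNA-expressed CYP2B6 in insect microsomes. Parent loss was followed over time by substrate depletion, chosen because several metabolites form. Km and maximum depletion rate constant (kdep max, min–1) were derived from depletion kinetics, and Vmax was expressed as pmol/min/pmol P450.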

Data set [12] addresses T4, Cytochrome P450 2B6. Put plainly: Activity of CYP2B6 (unknown origin) assessed as maximum depletion rate constant pre-incubated for 5 mins in presence of NADPH by uHPLC-MS/MS based substrate depletion kinetics assay. Format: ADME. An outline of the steps: as §4
Data set [13] deals with T4, Cytochrome P450 2B6. The data set is described as follows: Activity of CYP2B6 (unknown origin) assessed per pmol protein pre-incubated for 5 mins in presence of NADPH by uHPLC-MS/MS based substrate depletion kinetics assay. The data set is classed as ADME. The method, boiled down: as §4
The target of a further data set is Cytochrome P450 3A5 (Homo sapiens, UniProt P20815). Put plainly: Drug metabolism assessed as CYP3A5 (unknown origin)-mediated metabolite formation at 10 uM incubated for 60 mins in presence of NADPH by uHPLC-MS/MS method. As to conditions: 1 h.
The subject of data set [14] is Liver microsome. Put plainly: Drug metabolism in pooled human liver microsomes assessed as N-dealkylated metabolite formation at 10 uM incubated for 60 mins in presence of NADPH by uHPLC-MS/MS method. The data set is classed as ADME. As to conditions: 1 h. An outline of the steps:
as §1

The target in data set [15] is T3, Cytochrome P450 2D6. Put plainly: Drug metabolism assessed as CYP2D6 (unknown origin)-mediated metabolite formation at 10 uM incubated for 60 mins in presence of NADPH by uHPLC-MS/MS method. Format: ADME. Conditions: 1 h. An outline of the steps:
as §2

The target in data set [16] is T5, CYP2B6. The data set is described as follows: Inhibition of CYP2B6 (unknown origin) assessed as reduction in hydroxybupropion formation by measuring remaining enzyme activity at 10 uM incubated for 10 mins by uHPLC-MS/MS method. The data set is classed as ADME. As to conditions: probe bupropion (hydroxybupropion formation), read-out: Activity. The method, boiled down: as §3

Data set [17] has as its system Liver microsome. The data set is described as follows: Drug metabolism in pooled human liver microsomes assessed as mono-oxygenated metabolite formation at 10 uM incubated for 60 mins in presence of NADPH and using isotopic water by uHPLC-MS/MS method. Format: ADME. Conditions: 1 h. An outline of the steps: as §1

T3 sequence (P10635 whole entry): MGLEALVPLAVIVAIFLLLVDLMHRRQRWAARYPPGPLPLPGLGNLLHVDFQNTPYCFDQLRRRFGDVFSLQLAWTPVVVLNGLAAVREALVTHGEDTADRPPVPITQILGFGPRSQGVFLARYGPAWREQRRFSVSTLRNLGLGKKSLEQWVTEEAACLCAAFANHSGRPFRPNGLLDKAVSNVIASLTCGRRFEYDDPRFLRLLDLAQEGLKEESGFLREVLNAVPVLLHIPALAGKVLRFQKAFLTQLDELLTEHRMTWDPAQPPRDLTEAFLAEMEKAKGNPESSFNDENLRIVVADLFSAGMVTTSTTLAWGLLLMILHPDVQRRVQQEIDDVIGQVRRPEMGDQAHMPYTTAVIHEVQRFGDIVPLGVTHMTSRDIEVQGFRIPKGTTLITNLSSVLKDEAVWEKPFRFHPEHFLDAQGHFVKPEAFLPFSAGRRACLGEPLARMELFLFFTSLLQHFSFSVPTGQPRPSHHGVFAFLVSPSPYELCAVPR
T2 sequence (P33261 whole entry): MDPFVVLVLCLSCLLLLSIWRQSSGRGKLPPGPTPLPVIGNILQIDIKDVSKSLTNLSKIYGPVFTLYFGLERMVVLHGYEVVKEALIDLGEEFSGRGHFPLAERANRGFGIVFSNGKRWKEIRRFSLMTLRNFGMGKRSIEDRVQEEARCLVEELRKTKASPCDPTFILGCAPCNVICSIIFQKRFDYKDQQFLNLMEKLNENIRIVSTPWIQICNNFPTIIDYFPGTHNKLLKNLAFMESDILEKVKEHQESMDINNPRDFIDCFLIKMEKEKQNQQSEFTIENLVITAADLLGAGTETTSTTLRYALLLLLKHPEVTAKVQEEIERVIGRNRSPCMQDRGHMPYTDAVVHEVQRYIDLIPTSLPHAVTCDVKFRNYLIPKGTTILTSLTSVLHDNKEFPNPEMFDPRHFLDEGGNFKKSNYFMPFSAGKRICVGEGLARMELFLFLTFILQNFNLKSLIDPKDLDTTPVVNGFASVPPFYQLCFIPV
Chain of Cytochrome P450 3A5 (P20815 whole entry, looked up): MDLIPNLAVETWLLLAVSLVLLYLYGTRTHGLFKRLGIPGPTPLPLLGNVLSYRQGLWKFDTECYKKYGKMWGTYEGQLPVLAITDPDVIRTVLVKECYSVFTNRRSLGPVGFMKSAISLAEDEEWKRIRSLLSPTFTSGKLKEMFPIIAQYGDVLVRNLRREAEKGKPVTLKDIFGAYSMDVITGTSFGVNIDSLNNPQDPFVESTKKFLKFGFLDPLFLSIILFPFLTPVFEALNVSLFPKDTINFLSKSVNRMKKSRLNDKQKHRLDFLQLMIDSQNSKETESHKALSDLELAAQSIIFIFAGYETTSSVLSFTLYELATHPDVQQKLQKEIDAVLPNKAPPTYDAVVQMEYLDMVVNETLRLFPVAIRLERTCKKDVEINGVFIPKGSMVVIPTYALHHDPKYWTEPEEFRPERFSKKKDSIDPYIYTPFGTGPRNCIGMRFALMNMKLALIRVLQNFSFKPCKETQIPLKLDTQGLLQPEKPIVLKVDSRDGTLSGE

For the compound `Nc1ccc(Cl)cc1[C@@](O)(C#CC1CC1)C(F)(F)F`, the Drug metabolism entry in the data set with Liver microsome [1], in the data set on Liver microsome [2], on Cytochrome P450 1A2 [4], at Cytochrome P450 2C19 [5], on Cytochrome P450 2D6 [6] and at Cytochrome P450 1A2 [7] was “metabolite_detected” each time. In addition, the Drug metabolism result at Cytochrome P450 2C19 [8] is given as “metabolite_detected”. Also, the Retention_time in data set [3] is given as 7.31 min. Also, at Cytochrome P450 2B6 [9], the “inhibition (INH)” value is “Active”.

Take `Nc1ccc(Cl)cc1[C@](O)(C#CC1CC1)C(F)(F)F`: the Drug metabolism result in the data set with Liver microsome [1], in the data set on Liver microsome [2], at Cytochrome P450 1A2 [4], on Cytochrome P450 2C19 [5], on Cytochrome P450 2D6 [6] and on Cytochrome P450 1A2 [7] was “metabolite_detected” each time. The Drug metabolism result at Cytochrome P450 2C19 [8] was “metabolite_detected”. Further, the Retention_time in data set [3] is reported as 7.25 min. Besides, the “inhibition (INH)” value at Cytochrome P450 2B6 [9] is “Active”.

Turning to `O=C1Nc2ccc(Cl)cc2[C@@](/C=C/C2CC2)(C(F)(F)F)O1`, the Drug metabolism result in the data set on Liver microsome [1], on Cytochrome P450 1A2 [7], at Cytochrome P450 2B6 [10] and on Cytochrome P450 3A5 was “metabolite_detected” each time. In addition, the Km – broadly, the substrate concentration at which the rate is half of its maximum – at CYP2B6 [11] is 0.23 µM. Further, the K at Cytochrome P450 2B6 [12] worked out at 0.0057 min⁻¹. Besides, the Vmax (as a rule, the rate approached at saturating substrate) on Cytochrome P450 2B6 [13] is recorded as 0.13 pmol/min.

With `COc1ccc(CNc2ccc(Cl)cc2[C@@](O)(C#CC2CC2)C(F)(F)F)cc1`, the Drug metabolism result with Liver microsome [14], on Cytochrome P450 1A2 [7], on Cytochrome P450 2C19 [8] and at Cytochrome P450 2D6 [15] was “metabolite_detected” throughout. Also, the activity at 10 min, 10 µM at CYP2B6 [16] came to 52%.

`COc1ccc(CNc2ccc(Cl)cc2[C@](O)(C#CC2CC2)C(F)(F)F)cc1`: the Drug metabolism result in the data set with Liver microsome [14], at Cytochrome P450 1A2 [7], on Cytochrome P450 2C19 [8] and on Cytochrome P450 2D6 [15] was “metabolite_detected” throughout. Moreover, the activity at 10 min, 10 µM on CYP2B6 [16] stood at 62%.

In the case of `FC(F)(F)[C@@]1(C#CC2CC2)OCNc2ccc(Cl)cc21`, the Drug metabolism result with Liver microsome [1], in the data set on Liver microsome [17], on Cytochrome P450 2B6 [10] and at Cytochrome P450 2C19 [8] was “metabolite_detected” in each case. For the same compound, at CYP2B6 [11], the Km was found to be 0.22 µM. Moreover, on Cytochrome P450 2B6 [12], the K turned out to be 0.14 min⁻¹. The Vmax on Cytochrome P450 2B6 [13] was found to be 3.2 pmol/min. For the same compound, the activity at 10 min, 10 µM on CYP2B6 [16] is 2%.

`O=C1Nc2ccc(Cl)cc2[C@@](/C=C/C2(O)CC2)(C(F)(F)F)O1`: in the data set with Liver microsome [2], the Drug metabolism entry was “metabolite_detected”. In addition, in [3], the Retention_time was found to be 4.98 min.
